≈ marks a conversion by molar mass, not a printed value.

What all share (type): functional
Assay [1] relates to Haemophilus influenzae. In words: MIC value was measured against haemophilus influenzae. In outline:
(§1)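 Susceptibility determined by standard agar-dilution method against a panel of bacterial strains.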

In assay [2] the test system is Haemophilus influenzae. In words: MIC value was measured against haemophilus influenzae CL.
Assay [3] deals with Staphylococcus aureus. In words: MIC value measured against staphylococcus aureus X1.
In assay [4] the test system is Enterococcus faecalis. In words: MIC value was measured against streptococcus faecalis.
For assay [5], the system named is Streptococcus pyogenes. In words: MIC value measured against streptococcus pyogenes C203.
The subject of assay [6] is Staphylococcus epidermidis. The experiment in a line: microbe, parasite or virus in culture.
The subject of assay [7] is Streptococcus pneumoniae. In words: MIC value measured against streptococcus pneumoniae Park1.
The test system of assay [8] is Staphylococcus aureus. The experiment in a line: Effective dose against mice infected with Staphylococcus aureus after peroral administration (in vivo). The conditions noted are these: in Mus musculus, po.
Assay [9] concerns Streptococcus pneumoniae. In words: Effective dose against mice infected with streptococcus pneumoniae after peroral administration (in vivo). The conditions noted are these: in Mus musculus, po.
The test system of assay [10] is Streptococcus pyogenes. The experiment in a line: Effective dose against mice infected with streptococcus pyogenes after peroral administration (in vivo). The conditions noted are these: in Mus musculus, po.
Assay [11] concerns Bacteria. The experiment in a line: MIC value was measured against streptococcus pyogenes. In a few lines:
as §1

The test system of assay [12] is Bacteria. The experiment in a line: MIC value was measured against staphylococcus epidermidis. In a few lines: as §1
The subject of assay [13] is Streptococcus pneumoniae. In words: MIC value was measured against streptococcus pneumoniae park1. In outline: as §1
For assay [14], the system named is Enterococcus faecalis. In words: MIC value was measured against streptococcus faecalis X66. In outline: as §1
The test system of assay [15] is Mus musculus. The experiment in a line: ED50 value was measured by sc administration against streptococcus pyogenes infection in mice (in vivo, in experiment 1). In a few lines: (§2)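 Infected mice were dosed orally or subcutaneously at 1 and 5 h postinfection, 0.25 mL of antibiotic solution in 10% aqueous ethanol per dose. Tartaric acid was added where needed for solubility. Several dose concentrations were tested to give the ED50.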

The test system of assay [16] is Mus musculus. The experiment in a line: ED50 value was measured by sc administration against streptococcus pyogenes infection in mice (in vivo, in experiment 2). In a few lines:
as §2

Assay [17] deals with Mus musculus. In words: ED50 value was measured by po administration against streptococcus pyogenes infection in mice (in vivo, in experiment 1). In a few lines: as §2
Assay [18] concerns Mus musculus. In words: ED50 value was measured by po administration against streptococcus pyogenes infection in mice (in vivo, in experiment 2). In a few lines: as §2
For assay [19], the system named is Mus musculus. In words: ED50 value was measured by sc administration against staphylococcus aureus infection in mice (in vivo, in experiment 1). In outline:
as §2

Assay [20] deals with Mus musculus. In words: ED50 value was measured by sc administration against staphylococcus aureus infection in mice (in vivo, in experiment 2). In outline:
as §2

Assay [21] has as its system Mus musculus. In words: ED50 value was measured by sc administration against streptococcus pneumoniae infection in mice (in vivo, in experiment 1). In outline: as §2
Assay [22] relates to Mus musculus. In words: ED50 value was measured by sc administration against streptococcus pneumoniae infection in mice (in vivo, in experiment 2). In outline: as §2
In assay [23] the test system is Mus musculus. The experiment in a line: ED50 value was measured by po administration against staphylococcus aureus infection in mice (in vivo, in experiment 1). In a few lines: as §2
The test system of assay [24] is Mus musculus. The experiment in a line: ED50 value was measured by po administration against streptococcus pneumoniae infection in mice (in vivo, in experiment 1). In a few lines:
as §2

The test system of assay [25] is Mus musculus. The experiment in a line: ED50 value was measured by po administration against streptococcus pneumoniae infection in mice (in vivo, in experiment 2). In outline:
as §2

In assay [26] the test system is Mus musculus. The experiment in a line: ED50 value was measured by po administration against staphylococcus aureus infection in mice (in vivo, in experiment 2). In outline:
as §2

As to `CCCCC/C=C/CCCN[C@@H]1[C@H](C)[C@@H](O)[C@](C)(O)[C@@H](CC)OC(=O)[C@H](C)[C@@H](OC2CC(C)(OC)C(O)C(C)O2)[C@H](C)[C@@H](OC2OC(C)CC(N(C)C)C2O)[C@](C)(O)C[C@H]1C` (stereo partly specified), the MIC against Haemophilus influenzae [1] came out at 2 µg/mL (≈ 2.29 µM); in the assay with Haemophilus influenzae [2], 2 µg/mL (≈ 2.29 µM); against Staphylococcus aureus [3], 0.5 µg/mL (≈ 0.573 µM); against Enterococcus faecalis [4] it was 0.12 µg/mL (≈ 0.137 µM); against Streptococcus pyogenes [5], 0.008 µg/mL (≈ 0.00916 µM); in assay [6] it was 0.25 µg/mL (≈ 0.286 µM).

Consider `CC[C@H]1OC(=O)[C@H](C)[C@@H](OC2CC(C)(OC)C(O)C(C)O2)[C@H](C)[C@@H](OC2OC(C)CC(N(C)C)C2O)[C@](C)(O)C[C@@H](C)[C@@H](N)[C@H](C)[C@@H](O)[C@H]1C` (stereo partly specified), for which the MIC was found to be 16 µg/mL (≈ 22.3 µM) in the assay on Haemophilus influenzae [2]; 2 µg/mL (≈ 2.78 µM) with Staphylococcus aureus [3]; 1 µg/mL (≈ 1.39 µM) against Enterococcus faecalis [4]; 0.25 µg/mL (≈ 0.348 µM) in the assay on Streptococcus pyogenes [5]; 1 µg/mL (≈ 1.39 µM) in [6].

In the case of `CC[C@H]1OC(=O)[C@H](C)[C@@H](OC2CC(C)(OC)C(O)C(C)O2)[C@H](C)[C@@H](OC2OC(C)CC(N(C)C)C2O)[C@](C)(O)C[C@@H](C)[C@H](NC2CCCCC2)[C@H](C)[C@@H](O)[C@]1(C)O` (stereo partly specified), the MIC in the assay on Haemophilus influenzae [2] is 4 µg/mL (≈ 4.9 µM); in the assay on Streptococcus pneumoniae [7] it was 0.03 µg/mL (≈ 0.0367 µM); with Staphylococcus aureus [3], 0.5 µg/mL (≈ 0.612 µM); with Enterococcus faecalis [4], 0.25 µg/mL (≈ 0.306 µM); against Streptococcus pyogenes [5], 0.06 µg/mL (≈ 0.0734 µM); in assay [6], 0.5 µg/mL (≈ 0.612 µM).

In general, ED50 refers to the dose at which the effect has come halfway, by size or by number of responders. A low value points to greater potency. On to `CC[C@H]1OC(=O)[C@H](C)[C@@H](OC2CC(C)(OC)C(O)C(C)O2)[C@H](C)[C@@H](OC2OC(C)CC(N(C)C)C2O)[C@](C)(O)C[C@@H](C)[C@H](N2CCCCC2)[C@H](C)[C@@H](O)[C@]1(C)O` (stereo partly specified), for which the MIC in the assay with Haemophilus influenzae [1] worked out at 2 µg/mL (≈ 2.49 µM); in the assay on Haemophilus influenzae [2], 2 µg/mL (≈ 2.49 µM); against Staphylococcus aureus [3], 16 µg/mL (≈ 19.9 µM); with Bacteria [11], 1 µg/mL (≈ 1.25 µM); in the assay with Bacteria [12] it was 8 µg/mL (≈ 9.96 µM). The ED50 in the assay with Staphylococcus aureus [8] is > 44 mg/kg; in the assay on Streptococcus pneumoniae [9], 21 mg/kg; with Streptococcus pyogenes [10] it was 24 mg/kg.

Take `CCCN1CO[C@@H]2[C@@H](C)[C@@H]1[C@H](C)C[C@@](C)(O)[C@H](OC1OC(C)CC(N(C)C)C1O)[C@@H](C)[C@H](OC1CC(C)(OC)C(O)C(C)O1)[C@@H](C)C(=O)O[C@H](CC)[C@@]2(C)O` (stereo partly specified): the MIC amounted to 1 µg/mL (≈ 1.27 µM) against Haemophilus influenzae [2]; 0.008 µg/mL (≈ 0.0101 µM) with Streptococcus pneumoniae [13]; 0.25 µg/mL (≈ 0.317 µM) in the assay with Staphylococcus aureus [3]; 0.12 µg/mL (≈ 0.152 µM) against Enterococcus faecalis [14]; 0.008 µg/mL (≈ 0.0101 µM) in the assay on Streptococcus pyogenes [5]; 0.12 µg/mL (≈ 0.152 µM) in assay [6]. The ED50 in the assay with Staphylococcus aureus [8] was 7 mg/kg; in the assay on Streptococcus pneumoniae [9], 5 mg/kg; in the assay on Streptococcus pyogenes [10] it was 5 mg/kg.

Regarding `CC[C@H]1OC(=O)[C@H](C)[C@@H](OC2CC(C)(OC)C(O)C(C)O2)[C@H](C)[C@@H](OC2OC(C)CC(N(C)C)C2O)[C@](C)(O)C[C@@H](C)[C@H](NCCOC)[C@H](C)[C@@H](O)[C@]1(C)O` (stereo partly specified), the MIC amounted to 1 µg/mL (≈ 1.26 µM) against Haemophilus influenzae [1]; 1 µg/mL (≈ 1.26 µM) against Haemophilus influenzae [2]; 0.015 µg/mL (≈ 0.0189 µM) in the assay on Streptococcus pneumoniae [7]; 0.5 µg/mL (≈ 0.63 µM) in the assay on Staphylococcus aureus [3]; 0.12 µg/mL (≈ 0.151 µM) in the assay with Streptococcus pyogenes [5]; 0.25 µg/mL (≈ 0.315 µM) in [6]. The ED50 with Mus musculus [15] amounted to 1.7 mg/kg; with Mus musculus [16], 2.1 mg/kg; in the assay with Mus musculus [17] it was 16 mg/kg; with Mus musculus [18], 16 mg/kg; with Mus musculus [19], 2 mg/kg; in the assay with Mus musculus [20] it was 2.5 mg/kg. Besides, the ED50 in the assay with Mus musculus [21] came to 2 mg/kg; in the assay on Mus musculus [22], 3.3 mg/kg; in the assay on Staphylococcus aureus [8], 35 mg/kg; with Streptococcus pneumoniae [9], 19 mg/kg; in the assay on Streptococcus pyogenes [10], 16 mg/kg; with Mus musculus [23] it was 44 mg/kg. Moreover, the ED50 with Mus musculus [24] turned out to be 25 mg/kg; in the assay on Mus musculus [25] it was 19 mg/kg; with Mus musculus [26], 35 mg/kg.

Turning to `CCCCC/C=C\CCCN[C@@H]1[C@H](C)[C@@H](O)[C@](C)(O)[C@@H](CC)OC(=O)[C@H](C)[C@@H](OC2CC(C)(OC)C(O)C(C)O2)[C@H](C)[C@@H](OC2OC(C)CC(N(C)C)C2O)[C@](C)(O)C[C@H]1C` (stereo partly specified), the MIC worked out at 2 µg/mL (≈ 2.29 µM) in the assay with Haemophilus influenzae [1]; 2 µg/mL (≈ 2.29 µM) in the assay with Haemophilus influenzae [2]; 0.25 µg/mL (≈ 0.286 µM) in the assay on Staphylococcus aureus [3]; 0.25 µg/mL (≈ 0.286 µM) in the assay on Enterococcus faecalis [4]; 0.008 µg/mL (≈ 0.00916 µM) with Streptococcus pyogenes [5]; 0.12 µg/mL (≈ 0.137 µM) in assay [6].

These data come from ChEMBL document CHEMBL1125014, “Synthesis and structure-activity relationships of new 9-N-alkyl derivatives of 9(S)-erythromycylamine” (1990).
